Measured values collected from several papers.
Lines come from different studies, so protocols differ.
Target: Mitogen-activated protein kinase kinase kinase 9 (MAP3K9, Homo sapiens, UniProt P80192)

Structure (SMILES) | assay | conditions | endpoint | value
N#Cc1ccc(NC(=O)Nc2ccccc2)cc1 | cell-free assay, competition with immobilised ligand | 25 µM | remaining binding | 100%
C#Cc1cc(-c2cc(Nc3nc(N[C@@H](C)c4ccc(F)cn4)ncc3Cl)n[nH]2)ccc1C=O | enzyme activity, inhibitor | 0.2 µM | inhibition | 59.8%
COc1ccc2oc(-c3ccc4nc(N)oc4c3)c/c(=N\c3ccccc3NC(=O)CCN)c2c1 | binding | 1 µM | remaining binding | 83%
CCCCC(=O)Nc1ccc(-c2ccc3ncn(CCC)c(=O)c3c2)cn1 | binding, competition with immobilised ligand | 0.5 µM | remaining binding | 83%
C#Cc1cnc(Nc2ccnc(CO)c2)nc1Nc1ccccc1S(C)(=O)=NC#N (stereo not drawn) | cell-free assay | 1 µM | remaining signal | 26%
C=CC(=O)N1CCC[C@@H](n2nc(-c3ccc(Oc4ccccc4)cc3)c3c(N)ncnc32)C1 | enzyme activity, inhibitor | 1 µM | inhibition | 4%
Cc1ccc(NC(=O)c2ccnc(C(F)(F)F)c2)cc1-c1cc(OCCO)nc(N2CCOCC2)c1 | binding | 1 µM | remaining binding | 100%
CO[C@@H]1[C@H](N(C)C(=O)c2ccccc2)C[C@H]2O[C@]1(C)n1c3ccccc3c3c4c(c5c6ccccc6n2c5c31)C(=O)NC4 | enzyme activity, inhibitor | 1 µM | inhibition | 90%
CN1CCN(C(=O)c2ccc(NC(=O)Nc3ccc(N(C)c4ccnc(Nc5ccc(CS(C)(=O)=O)cc5)n4)cc3)cc2)CC1 | binding | 1 µM | remaining binding | 86%
